Laboratory results as given in ChEMBL document CHEMBL4831482 (Eur J Med Chem, 2021).
≈ marks a conversion by molar mass, not a printed value. Calls of active or inactive are those of the source. The rule behind the calls is not given here. Where a SMILES comes first, the peptide text is derived from it. The star is where a group is joined. Boc = CC(C)(C)OC(=O)*

Tests used:
Vero = test: Cytotoxicity against African green monkey Vero cells assessed as reduction in cell viability incubated for 48 hrs by Neutral red assay; assay type: cell-based; details: chlorocebus sabaeus
Outline: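 VERO monkey kidney cells seeded at 25,000 cells/well and incubated 24 h to confluency. Peptide added, then a further 48 h incubation. Viability read by neutral red uptake.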

Aspergillus fumigatus = test: Antifungal activity against Aspergillus fumigatus ATCC 1022 assessed as inhibition of fungal growth by CLSI method; assay type: functional, organism-based
[1] = Aggregation property of the compound in PBS assessed as particle size at pH 7.4 measured after 4 hrs by dynamic light scattering analysis (reference value: 802 nm); assay type: physicochemical; details: buffer, pH 7.4, 4 h
Klebsiella pneumoniae = test: Antibacterial activity against Klebsiella pneumoniae ATCC BAA1705 assessed as inhibition of bacterial growth by CLSI method; assay type: functional, organism-based
[2] = Aggregation property of the compound in PBS assessed as polydispersity index at pH 7.4 by dynamic light scattering analysis (reference value: 0.383); assay type: physicochemical; details: buffer
Candida albicans = test: Antifungal activity against Candida albicans ATCC 10231 assessed as inhibition of fungal growth by CLSI method; assay type: functional, organism-based
Cryptococcus neoformans [3] = test: Antifungal activity against Cryptococcus neoformans ATCC 90113 assessed as inhibition of fungal growth by CLSI method; assay type: functional, organism-based
Cell membrane [4] = test: Induction of membrane permeabilization and disruption in Cryptococcus neoformans ATCC350 assessed as increase in green fluorescence intensity using FITC-labeled compound at MIC measured after 1 hr by confocal laser scanning microscopic analysis; assay type: subcellular
Lipid bilayer [5] = test: Binding affinity to bacterial membrane mimic EPYC/EPYG (7:3) small unilamellar vesicle assessed as Stern-Volmer quenching constant by tryptophan quenching analysis
Cryptococcus neoformans [6] = test: Potency index, ratio of Amphotericin B MIC to test compound MIC for antifungal activity against Cryptococcus neoformans ATCC 90113 assessed as inhibition of fungal growth by CLSI method; assay type: functional
Cryptococcus neoformans [7] = test: Induction of DNA damage in Cryptococcus neoformans ATCC350 assessed as nuclear and chromatin fragmentation by measuring reduction in blue fluorescence intensity at MIC measured after 1 hr by DAPI staining based confocal laser scanning microscopic analysis; assay type: functional, organism-based
Outline: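 Cells centrifuged, resuspended in PBS and stained with DAPI (3.01 µM, 10 min). Confocal imaging at Ex/Em 350/470 nm, with untreated cells as control.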

Cell membrane [8] = test: Disruption of Plasma membrane in Cryptococcus neoformans ATCC350 by HR-TEM analysis; assay type: cell membranes
Enterococcus = test: Antibacterial activity against vancomycin resistant Enterococcus ATCC MP-1 assessed as inhibition of bacterial growth by CLSI method; assay type: functional, organism-based
Cell membrane [9] = test: Induction of pore formation in Cryptococcus neoformans ATCC350 assessed as membrane permeabilization by measuring release of intracellular material at MIC by scanning electron microscopy; assay type: subcellular
Cell membrane [10] = test: Induction of membrane permeabilization in Cryptococcus neoformans ATCC350 assessed as increase in red fluorescence intensity at MIC measured after 1 hr by propidium iodide staining based confocal laser scanning microscopic analysis; assay type: subcellular
Outline: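 Cells centrifuged, resuspended in PBS pH 7.4 and stained with propidium iodide. Confocal imaging at >560 nm, with untreated cells as control.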

Lipid bilayer [11] = test: Binding affinity to mammalian membrane mimic EPYC/cholesterol (10:1) small unilamellar vesicle assessed as Stern-Volmer quenching constant by tryptophan quenching analysis
Cryptococcus neoformans [12] = test: Potency index, ratio of Amphotericin B IC50 to test compound IC50 for antifungal activity against Cryptococcus neoformans ATCC 90113 assessed as inhibition of fungal growth by CLSI method; assay type: functional
Cell wall = test: Disruption of Cell wall in Cryptococcus neoformans ATCC350 by HR-TEM analysis; assay type: subcellular
Escherichia coli = test: Antibacterial activity against Escherichia coli ATCC 35218 assessed as inhibition of bacterial growth by CLSI method; assay type: functional, organism-based
Staphylococcus aureus = test: Antibacterial activity against methicillin-resistant Staphylococcus aureus ATCC 33591 assessed as inhibition of bacterial growth by CLSI method; assay type: functional, organism-based
[13] = Aggregation property of the compound in PBS assessed as particle size at pH 7.4 measured after 4 hrs by dynamic light scattering analysis (reference value: 2073 nm); assay type: physicochemical; details: buffer, pH 7.4, 4 h
[14] = Aggregation property of the compound in PBS assessed as polydispersity index at pH 7.4 by dynamic light scattering analysis (reference value: 0.333); assay type: physicochemical; details: buffer
Cryptococcus neoformans [15] = test: Disruption of capsule in Cryptococcus neoformans ATCC350 by HR-TEM analysis
Pseudomonas aeruginosa = test: Antibacterial activity against Pseudomonas aeruginosa ATCC 27853 assessed as inhibition of bacterial growth by CLSI method; assay type: functional, organism-based

Row | Compound | Activity (Vero) | Activity (Aspergillus fumigatus) | Activity (Klebsiella pneumoniae) | Activity (Candida albicans) | IC50 (Cryptococcus neoformans [3]) | Activity (Cell membrane [4]) | IC50 (Enterococcus) | MIC (Enterococcus) | MIC (Cryptococcus neoformans [3]) | IC50 (Escherichia coli) | IC50 (Staphylococcus aureus) | MIC (Staphylococcus aureus) | IC50 (Pseudomonas aeruginosa) | other results
1 | COC(=O)[C@H](CCCNC(=N)N)NC(=O)[C@H](Cc1c[nH]c2ccccc12)NC(=O)[C@H](Cc1c[nH]cn1)NC(=O)OC(C)(C)C (Boc-His-Trp-Arg-OMe) | > 10 µg/mL | inactive | inactive | inactive | > 20 µg/mL | inactive |  |  |  |  |  |  |  | Activity [1]: 108 nm; Activity [2]: 0.922
2 | CCCCc1ccc(-c2nc(C[C@H](N)C(=O)N[C@@H](Cc3c[nH]c4ccccc34)C(=O)N[C@@H](CCCNC(=N)N)C(=O)OC)c[nH]2)cc1.Cl.Cl | > 10 µg/mL | inactive | inactive | inactive | 0.37 µg/mL | Active | 15.4 µg/mL | 20 µg/mL | 0.63 µg/mL | 15.6 µg/mL | 8.74 µg/mL | 10 µg/mL | > 20 µg/mL | KSV (Lipid bilayer [5]): 6.68; Ratio (Cryptococcus neoformans [6]): 2; Activity (Cryptococcus neoformans [7]): Active; Activity (Cell membrane [8]): Active; Activity (Cell membrane [9]): Active; Activity (Cell membrane [10]): Active; KSV (Lipid bilayer [11]): 146; Ratio IC50 (Cryptococcus neoformans [12]): 2; Activity (Cell wall): Active; MIC (Escherichia coli): > 20 µg/mL; Activity [13]: 2792 nm; Activity [14]: 0.584; Activity (Cryptococcus neoformans [15]): Active
3 | CCCCc1ccc(-c2nc(C[C@H](NC(=O)OC(C)(C)C)C(=O)N[C@@H](Cc3c[nH]c4ccccc34)C(=O)N[C@@H](CCCNC(=N)N)C(=O)NCc3ccccc3)c[nH]2)cc1 | > 10 µg/mL | inactive | inactive | inactive | 1.98 µg/mL (≈ 2.42 µM) |  | 7.38 µg/mL (≈ 9.01 µM) | 10 µg/mL (≈ 12.2 µM) | 2.5 µg/mL (≈ 3.05 µM) | > 20 µg/mL | 9.13 µg/mL (≈ 11.1 µM) | 10 µg/mL (≈ 12.2 µM) | > 20 µg/mL | 
